# From ChEMBL document CHEMBL1143422, “In vitro selection and characterization of human immunodeficiency virus type 2 with decreased susceptibility to lopinavir” (Antimicrob Agents Chemother, 2007)
# pEC50: −log10 of the molar value. Activity calls are given as the source filed them. No cut-off for these calls is given here.
# Tests used:
# [1] = system: Human immunodeficiency virus 2; test: Antiviral activity against HIV2 CDC310319 isolate infected in human PBMC assessed as inhibition of virus production after 5 days by Lenti-RT activity assay; assay type: functional, organism-based; details: Human immunodeficiency virus 2, 120 h
# In short: (§1)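 PBMCs were stimulated with PHA (5 μg/ml) for 3 days, then kept in 20% FBS medium with IL-2 (50 U/ml). Cells were infected 1 h with 50–100 pg RNA virus, washed twice, and given half-log PI dilutions (DMSO 1% final) in triplicate. After 5 days at 37°C, supernatant RT was read versus infected control. EC50 by nonlinear regression, mean of three experiments.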
# [2] = system: Human immunodeficiency virus 2; test: Ratio of EC50 for HIV2 ROD with protease G17N mutation to EC50 for wild type HIV2 ROD; assay type: functional
# In short: (§2)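 Protease mutant clones of HIV-2ROD came from site-directed mutagenesis of pSL-3, with stocks made by 293T transfection. CEM174 cells were infected with 100 pg RT of virus for 2 h at 37°C, washed, and seeded at 2 × 10^5 cells/ml. PI was added as 1:4 serial dilutions, 1% DMSO final, and incubated 7 days. Supernatant RT was read, in triplicate. EC50 came from nonlinear regression, and fold-change is mutant EC50 divided by HIV-2ROD EC50.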
# MT4 = test: (§3) Ratio of EC50 for HIV2 MS to EC50 for HIV1 NL4-3 infected in human MT4 cells; assay type: functional
# [3] = system: Human immunodeficiency virus 2; test: Antiviral activity against wild type HIV2 ROD infected in human CEM cells assessed as inhibition of virus production after 7 days by Lenti-RT activity assay; assay type: functional, organism-based; details: Human immunodeficiency virus 2, ROD, CCRF-CEM, 168 h
# [4] = system: Human immunodeficiency virus 2; test: Antiviral activity against HIV2 CBL-23 infected in human PBMC assessed as inhibition of virus production after 5 days by Lenti-RT activity assay; assay type: functional, organism-based; details: Human immunodeficiency virus 2, CBL-23, 120 h; in short: as §1
# [5] = system: Human immunodeficiency virus 1; test: Antiviral activity against HIV1 NL4-3 infected in human MT4 cells assessed as reduction in virus-induced cytopathic effect after 5 days by MTT assay; assay type: functional, organism-based; details: Human immunodeficiency virus 1, NL4-3, MT4, 120 h
# In short: (§4)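 MT4 cells were infected 1 h with 50–100 pg RNA virus, washed twice, and exposed in triplicate to half-log PI dilutions (DMSO 1% final) for 5 days at 37°C. Cell viability was read by MTT: 4 h, SDS/HCl lysis overnight, OD at 570/650 nm. Cytopathic-effect reduction was scaled between infected and uninfected controls. EC50 by nonlinear regression, mean of three experiments.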
# [6] = system: Human immunodeficiency virus 2; test: Antiviral activity against HIV2 MS infected in human MT4 cells assessed as reduction in virus-induced cytopathic effect after 5 days by MTT assay; assay type: functional, organism-based; details: Human immunodeficiency virus 2, MT4, 120 h; in short: as §4
# [7] = system: Human immunodeficiency virus 2; test: Ratio of EC50 for HIV2 ROD with protease V47A mutation to EC50 for wild type HIV2 ROD; assay type: functional; in short: as §2
# PBMC [8] = test: (§5) Ratio of EC50 for HIV2 CBL-23 infected in human PBMC to EC50 for HIV1 NL4-3 infected in human MT4 cells; assay type: functional
# [9] = system: Human immunodeficiency virus 2; test: Antiviral activity against HIV2 ROD with protease V47A mutation infected in human CEM cells assessed as inhibition of virus production after 7 days by Lenti-RT activity assay; assay type: functional, organism-based; details: Human immunodeficiency virus 2, ROD, CCRF-CEM, 168 h; in short: as §2
# [10] = system: Human immunodeficiency virus 2; test: Antiviral activity against HIV2 ROD with protease G17N/V47A mutation infected in human CEM cells assessed as inhibition of virus production after 7 days by Lenti-RT activity assay; assay type: functional, organism-based; details: Human immunodeficiency virus 2, ROD, CCRF-CEM, 168 h; in short: as §2
# [11] = system: Human immunodeficiency virus 2; test: Ratio of EC50 for HIV2 ROD with protease G17N/V47A mutation to EC50 for wild type HIV2 ROD; assay type: functional; in short: as §2
# [12] = system: Human immunodeficiency virus 2; test: Antiviral activity against HIV2 ROD with protease G17N mutation infected in human CEM cells assessed as inhibition of virus production after 7 days by Lenti-RT activity assay; assay type: functional, organism-based; details: Human immunodeficiency virus 2, ROD, CCRF-CEM, 168 h; in short: as §2
# PBMC [13] = test: (§6) Ratio of EC50 for HIV2 CDC310319 infected in human PBMC to EC50 for HIV1 NL4-3 infected in human MT4 cells; assay type: functional
# [14] = as §3; assay type: functional
# [15] = as §5; assay type: functional
# [16] = as §6; assay type: functional
# [17] = system: Human immunodeficiency virus 2; test: Antiviral activity against HIV2 MS infected in human PBMC cells assessed as inhibition of virus production after 5 days by Lenti-RT activity assay; assay type: functional, organism-based; details: Human immunodeficiency virus 2, PBMC, 120 h
# In short: (§7)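 Infection used 50 to 100 pg RNA for 1 h, followed by two washes. MT4 cells or PHA-stimulated, IL-2-maintained PBMCs were then exposed to half-log PI dilutions in triplicate, with 1% DMSO final. Incubation was 5 days at 37°C. Day-5 supernatant RT was read by Lenti-RT assay. EC50 came from nonlinear regression, as the mean of three independent experiments.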
# [18] = system: Human immunodeficiency virus 2; test: Ratio of EC50 for HIV2 MS infected in human MT4 cells after 1 passage to EC50 for HIV2 MS infected in human MT4 cells; assay type: functional
# [19] = system: Human immunodeficiency virus 1; test: Antiviral activity against HIV1 NL4-3 infected in human PBMC cells assessed as inhibition of virus production after 5 days by Lenti-RT activity assay; assay type: functional, organism-based; in short: as §1
# [20] = system: Human immunodeficiency virus 2; test: Antiviral activity against HIV2 MS infected in human MT4 cells […] after 18 passages; assay type: functional, organism-based; details: Human immunodeficiency virus 2, MT4
# [21] = system: Human immunodeficiency virus 2; test: Ratio of EC50 for HIV2 MS infected in human MT4 cells after 18 passages to EC50 for HIV2 MS infected in human MT4 cells; assay type: functional
# [22] = system: Human immunodeficiency virus 2; test: Antiviral activity against HIV2 MS infected in human MT4 cells […] after 1 passage; assay type: functional, organism-based; details: Human immunodeficiency virus 2, MT4
# [23] = system: Human immunodeficiency virus 1; test: Antiviral activity against HIV1 NL4-3 infected in human MT4 cells assessed as inhibition of virus production after 5 days by Lenti-RT activity assay; assay type: functional, organism-based
# In short: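 HIV-1 NL4-3 in MT4 cells (RPMI 1640, 10% FBS) was adsorbed 1 h at 50–100 pg RNA and washed twice. PI in DMSO (1% final) was added in half-log dilutions, in triplicate. After 5 days at 37°C, supernatant RT was measured and expressed relative to infected untreated control. EC50 came from nonlinear regression, as the mean of three independent experiments.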
# [24] = system: Human immunodeficiency virus 2; test: Antiviral activity against HIV2 MS infected in human MT4 cells assessed as inhibition of virus production after 5 days by Lenti-RT activity assay; assay type: functional, organism-based; details: Human immunodeficiency virus 2, MT4, 120 h; in short: as §7
# [25] = system: Human immunodeficiency virus 1; test: Antiviral activity against HIV1 in presence of 50% human serum; assay type: functional, organism-based
Compound,pEC50 [1],Ratio EC50 [2],pEC50 [3],pEC50 [4],pEC50 [5],pEC50 [6],Ratio EC50 [7],pEC50 [9],pEC50 [10],Ratio EC50 [11],pEC50 [12],Ratio EC50 [14],Ratio EC50 [15],Ratio EC50 [16],other results
CC(C)CN(C[C@@H](O)[C@H](Cc1ccccc1)NC(=O)O[C@H]1CCOC1)S(=O)(=O)c1ccc(N)cc1 [AMPRENAVIR],6.17,0.7,6.07,6.03,7.14,6.05,0.7,6.20,6.39,0.5,6.23,,,,Ratio EC50 (MT4): 12.5; Ratio EC50 (PBMC [8]): 13; Ratio EC50 (PBMC [13]): 9.2
COC(=O)N[C@H](C(=O)N[C@@H](Cc1ccccc1)[C@@H](O)CN(Cc1ccc(-c2ccccn2)cc1)NC(=O)[C@@H](NC(=O)OC)C(C)(C)C)C(C)(C)C [ATAZANAVIR],6.96,0.6,7.47,7.41,8.30,7.70,0.1,8.30,8.52,0.1,7.70,4,7.8,22,
CC(C)CN(C[C@@H](O)[C@H](Cc1ccccc1)NC(=O)O[C@H]1CO[C@H]2OCC[C@H]21)S(=O)(=O)c1ccc(N)cc1 [DARUNAVIR],6.81,0.7,8.05,7.08,7.92,,1.1,8.00,8.10,0.9,8.22,,6.9,12.9,
CC(C)(C)NC(=O)[C@@H]1CN(Cc2cccnc2)CCN1C[C@@H](O)C[C@@H](Cc1ccccc1)C(=O)N[C@H]1c2ccccc2C[C@H]1O.O [INDINAVIR],6.97,0.8,7.19,7.48,7.42,7.66,0.5,7.47,7.62,0.5,7.28,0.5,0.8,2.6,
Cc1cccc(C)c1OCC(=O)N[C@@H](Cc1ccccc1)[C@@H](O)C[C@H](Cc1ccccc1)NC(=O)[C@H](C(C)C)N1CCCNC1=O [LOPINAVIR],6.74,0.8,7.46,7.92,7.74,7.82,9.7,6.47,6.59,7.4,7.55,0.8,0.7,10,pEC50 [17]: 7.82; Ratio EC50 [18]: 1; Activity [19]: Active; pEC50 [20]: 6.29; Ratio EC50 [21]: 34; pEC50 [22]: 7.82; Activity [23]: Active; pEC50 [24]: 8.22
Cc1c(O)cccc1C(=O)N[C@@H](CSc1ccccc1)[C@H](O)CN1C[C@H]2CCCC[C@H]2C[C@H]1C(=O)NC(C)(C)C [NELFINAVIR],6.41,0.7,6.55,7.08,7.74,7.32,0.6,6.75,7.00,0.4,6.70,2.7,4.6,21.6,
CC(C)c1nc(CN(C)C(=O)N[C@H](C(=O)N[C@@H](Cc2ccccc2)C[C@H](O)[C@H](Cc2ccccc2)NC(=O)OCc2cncs2)C(C)C)cs1 [RITONAVIR],6.18,0.7,6.38,6.29,7.34,6.46,0.3,6.94,7.08,0.2,6.51,7.6,11.2,14.5,pEC50 [25]: 7.00
CC(C)(C)NC(=O)[C@@H]1C[C@@H]2CCCC[C@@H]2CN1C[C@@H](O)[C@H](Cc1ccccc1)NC(=O)[C@H](CC(N)=O)NC(=O)c1ccc2ccccc2n1 [SAQUINAVIR],7.17,0.6,8.44,8.10,7.92,8.30,0.1,9.70,9.70,0.1,8.66,0.4,0.7,5.7,
